Data: publication PMC4917231 (MedChemComm, 2016)

Key:
[1] = Tissue distribution study in mice after IP dosing; type: in vivo; conditions: 20 mg/kg IP
Outline: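 Non-tumour-bearing mice received a single IP dose of test compound at 20 mg kg⁻¹, given as a 1 mg ml⁻¹ formulation in 10:10:80 DMSO:Tween80:water. Compound residence in tissues was followed after dosing.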

[2] = test system: Raji Burkitt B-cell lymphoma; assay: 96h MTT assay using Raji Burkitt B-cell lymphoma; type: cell-based; conditions: Homo sapiens, Raji cells

Row | detectability in tissues seven days after IP administration [1] | EC50 [2] [nM] | Structure (SMILES)
1 | detectable in all tissues |  | CC(C)Cc1nn(C)c(=O)c2c(SCCCO)n(Cc3ccc(C#CCCCOc4ccc(C[C@H](N)C(=O)O)cc4)c4ccccc34)cc12 [Compound 10]
2 |  | ~100 | CC(C)Cc1nn(C)c(=O)c2c(SCCCO)n(Cc3ccc(NCCCCCNC(=O)[C@@H](N)CCC(N)=O)nc3)cc12 [Compound 12]
